Active and inactive are the calls of the source.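 How the source made its calls, unless noted: active means inhibition at or above 50% at 10 µM; inactive means inhibition below 50%.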
How the values were obtained:
[1] = inhibitors of TNFa-induced NFkB p65 translocation, primary screen, imaging, HUVEC, MLSMR starter and 10KST1 sets (AID 438;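 active means inhibition above 20% together with a positive visual image hit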;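 further: compound added about 3h40 before a 20 min TNFalpha stimulation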;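 on inhibition: signal is the nuclear over cytoplasmic p65 intensity ratio per well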); details: HUVEC TNFa-induced p65 nuclear translocation; cell count: measured here: nuclei count (cytotoxicity indicator), at 2.08 µM; inhibition: at 2 µM, stronger effect = higher value, 0% TNFa-plus-vehicle, 100% no-TNFa wells
[2] = inhibitors of mutant huntingtin aggregation, primary screen, imaging, exon1htt(103Q)mCFP cells, high-content imaging (AID 483;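 active means visual image review flags a hit and inhibition of aggregation exceeds 20%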;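 further: compound exposure lasted 3 days before fixation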;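 on nuclei count: percent of the per-plate median nuclei count of sample wells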); details: exon1htt(103Q)mCFP cell line, aggregate imaging, at 2 µM; inhibition of aggregation: stronger effect = higher value; nuclei count: measured here: cell count, toxicity
[3] = inhibitors of E-selectin induction by TNFa, primary screen, imaging, HUVEC, immunofluorescence, MLSMR starter and 10KST1 sets (AID 487;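 active means visually confirmed hit in the image check and inhibition above 20%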;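 on inhibition: signal is fraction of cell area covered by stained E-selectin grains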;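 on nuclei count: 100% = median nuclei count of all wells on the same plate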); details: HUVEC TNFalpha-induced E-selectin immunofluorescence imaging, at 2 µM; inhibition: stronger effect = higher value; nuclei count: measured here: cell number, toxicity
[4] = target: Voltage-gated potassium channel subunit beta-2 (Rattus norvegicus) (UniProt P62483); experiment: KvBeta enzyme negative modulators, primary screen, biochemical, NADPH fluorescence (AID 622;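 active means fluorescence slope higher than the sample average by over 3 SD, cut at about -0.22 in these data, passing the limit was not always enough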;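 further: slope of raw intensity against log time taken from 70 to 1610 s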); details: recombinant KvBeta, 4-cyanobenzaldehyde reduction, at 10 µM, stronger effect = higher value
[5] = target: Voltage-gated potassium channel subunit beta-2 (Rattus norvegicus) (UniProt P62483); experiment: KvBeta positive modulators, primary screen, biochemical, NADPH fluorescence (AID 623;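 active means NADPH fluorescence slope more negative than the mean of all samples by about 3 SD, 99.7% confidence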;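 further: fluorescence intensity change per second fitted from 20 to 320 s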); details: Recombinant KvBeta, NADPH fluorescence decrease slope, 10 min; at 10 µM; stronger effect = lower value
[6] = target: Muscarinic acetylcholine receptor M4 (Homo sapiens) (UniProt P08173); experiment: compounds altering M4/GIRK thallium flux, either direction, primary screen, M4 allosteric agonist project, cell-based, HEK293 M4/GIRK, BTC-AM (AID 625;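 active means fluorescence slope after compound addition differing from the mean of all tested samples at 99.7% confidence, mostly higher but some lower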;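 further: thallium influx through GIRK channels coupled to M4 in HEK293 cells with BTC-AM dye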); details: at 10 µM, actives lie on both sides
Procedure, shortened: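 assay system = HEK293 cells with M4 receptor and GIRK channels | medium = pH 7.3 thallium assay buffer | doses = 10 µM final, single point | timing = cells overnight at 37 °C, BTC-AM loading 1 h, reads 2 min total | signal = BTC-AM fluorescence, 1 Hz kinetic reads | read-out = post-addition slope, 15–24 s, of baseline-normalized fluorescence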

[7] = inhibitors of Sendai virus-induced IRF3 signaling, primary screen, TLR/RLR signaling modifier project, cell-based, Sendai virus stimulus, luciferase, 10K MLSCN set (AID 602276); details: HEK293 RL24 IRF3 luciferase reporter, at 10 µM, stronger effect = higher value;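 further: firefly luciferase from ISG56 promoter only with Renilla not read in this screen; 0% = Sendai virus plus DMSO and 100% = medium plus DMSO without virus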
[8] = inhibitors of poly I:C-induced TLR3 signaling, primary screen, cell-based, poly I:C stimulus, luciferase, 10K MLSCN set (AID 602277;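 active means inhibition of the reporter signal at or above 50%; inactive means inhibition below 50%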); details: HEK293-TLR3 RL24 IRF3 luciferase reporter, at 10 µM, stronger effect = higher value

Sequence of Voltage-gated potassium channel subunit beta-2 (Rattus norvegicus) (P62483 whole entry, looked up): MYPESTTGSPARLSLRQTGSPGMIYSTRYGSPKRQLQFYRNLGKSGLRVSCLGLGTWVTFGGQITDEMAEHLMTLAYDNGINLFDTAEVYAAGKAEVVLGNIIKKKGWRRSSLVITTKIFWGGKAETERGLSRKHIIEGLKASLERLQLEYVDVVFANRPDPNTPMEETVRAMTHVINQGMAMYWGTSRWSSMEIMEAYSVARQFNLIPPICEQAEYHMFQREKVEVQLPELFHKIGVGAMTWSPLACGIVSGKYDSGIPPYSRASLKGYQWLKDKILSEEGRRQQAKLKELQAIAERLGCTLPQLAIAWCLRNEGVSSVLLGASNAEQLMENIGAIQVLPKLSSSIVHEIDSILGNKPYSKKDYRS
Sequence of Muscarinic acetylcholine receptor M4 (Homo sapiens) (P08173 whole entry, looked up): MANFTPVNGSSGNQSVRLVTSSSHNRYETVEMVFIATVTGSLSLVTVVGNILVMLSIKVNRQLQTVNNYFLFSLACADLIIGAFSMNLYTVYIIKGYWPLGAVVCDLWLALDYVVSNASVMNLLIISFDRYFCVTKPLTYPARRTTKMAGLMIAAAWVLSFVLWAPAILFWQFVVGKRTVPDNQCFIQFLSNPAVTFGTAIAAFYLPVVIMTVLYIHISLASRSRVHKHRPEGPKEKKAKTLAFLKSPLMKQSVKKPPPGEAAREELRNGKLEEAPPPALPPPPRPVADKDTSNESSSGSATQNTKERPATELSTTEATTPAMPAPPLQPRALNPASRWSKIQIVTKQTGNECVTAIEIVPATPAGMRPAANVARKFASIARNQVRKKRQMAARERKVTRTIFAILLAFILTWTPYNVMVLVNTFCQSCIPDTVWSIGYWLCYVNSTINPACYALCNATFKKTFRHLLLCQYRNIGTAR

| Compound | cell count [1] | inhibition [1] | inhibition of aggregation [2] | nuclei count [2] | inhibition [3] | nuclei count [3] | fluorescence slope [4] | NADPH fluorescence slope [5] | fluorescence slope [6] | inhibition [7] | inhibition [8] |
| --- | --- | --- | --- | --- | --- | --- | --- | --- | --- | --- | --- |
| CCOC(=O)C1CCN(c2c(NCCCN(CC)c3ccccc3)c(=O)c2=O)CC1 | 266 | 5.2% (inactive) | 8.3% (inactive) | 97.6% | -20.2% (inactive) | 95.4% | -0.43 (inactive) | -0.000398 (inactive) | 0.00476 (inactive) | 2.28% (inactive) | 9.33% (inactive) |
| CC(C)=CC(=O)Nc1ccc(Br)cc1 | 670 | -11.9% (inactive) | -6.6% (inactive) | 73.9% | 5.2% (inactive) | 91.1% | -0.582 (inactive) | -1.3e-05 (inactive) | 0.00668 (inactive) | -88% (inactive) | -158% (inactive) |
| Cc1ccc(OC(=O)CCc2c(C)nc3ncnn3c2C)cc1 | 634 | -10.5% (inactive) | 18.7% (inactive) | 130% | -84.1% (inactive) | 112% | -0.551 (inactive) | 9.9e-06 (inactive) | 0.00538 (inactive) | 0.226% (inactive) | 8.51% (inactive) |
| N#Cc1c(SCC(=O)N2CCOCC2)nsc1SCC(=O)N1CCOCC1 | 398 | -8.5% (inactive) | -6.4% (inactive) | 99.1% | -45% (inactive) | 117% | -0.565 (inactive) | -2.7e-05 (inactive) | 0.0058 (inactive) | 3.35% (inactive) | 4.99% (inactive) |
| CCC(=O)/C=C1\Sc2ccc(OC)cc2N1CCO | 626 | 2.4% (inactive) | -1.7% (inactive) | 93.6% | -28.2% (inactive) | 85.1% | -0.577 (inactive) | -3.8e-05 (inactive) | 0.0067 (inactive) | 21.2% (inactive) | 9.17% (inactive) |
| COC(=O)c1cc(OC)c(OC)cc1NC(=O)CC1CCCCC1 | 291 | -8.9% (inactive) | 0.4% (inactive) | 84.5% | 36.1% (inactive) | 73.5% | -0.558 (inactive) | -2.3e-05 (inactive) | 0.00549 (inactive) | 11.3% (inactive) | 11.2% (inactive) |
| N#Cc1c(N)n(CCNC(=O)c2cccs2)c2nc3ccccc3nc12 | 578 | 10.7% (inactive) | 17.7% (inactive) | 99.9% | 29.4% (inactive) | 105% | -0.0517 (inactive) | -2.6e-05 (inactive) | 0.00574 (inactive) | 9.96% (inactive) | -10% (inactive) |
